# Experimental data from different studies.
SMILES,tested on,assay,system,setting,measurement,result
O=C(CO/N=c1\cc2n(-c3ccc(Cl)cc3)c3ccccc3nc-2cc1Nc1ccc(Cl)cc1)NCc1ccc(C(F)(F)F)cc1,Mycobacterium avium,microbial growth,,clinical isolate,MIC,> 30 µM
CC(=O)c1ccc(Oc2ccc(C(=O)C(Cl)Cl)cc2[N+](=O)[O-])cc1,NCI-H1975,"cell growth or viability, MTT",,2.5 µM,inhibition,85.2%
O=C(CO/N=c1\cc2n(-c3ccc(Cl)cc3)c3ccccc3nc-2cc1Nc1ccc(Cl)cc1)NCc1ccc2c(c1)CCO2,Mycobacterium avium,microbial growth,ATCC700898,,MIC,1.88 µM
N#Cc1ccc(Oc2ccc(C(=O)C(Cl)Cl)cc2[N+](=O)[O-])cc1,NCI-H1975,"cell growth or viability, MTT",,2.5 µM,inhibition,96.8%
CN(Cc1ccc(C(C)(C)C)cc1)Cc1cccc2ccccc12,Trichophyton rubrum,"microbial growth, disc diffusion",ATCC28188,"0.512 µg/mL, 6 days",inhibition zone,≥ 55 mm
CCOC(=O)CNC(=O)CO/N=c1\cc2n(-c3ccc(Cl)cc3)c3ccccc3nc-2cc1Nc1ccc(Cl)cc1,Mycobacterium avium,microbial growth,,clinical isolate,MIC,> 30 µM
CN(Cc1ccc(C2(C(F)(F)F)CC2)cc1)Cc1cccc2ccccc12,Trichophyton rubrum,"microbial growth, disc diffusion",ATCC28188,"0.064 µg/mL, 6 days",inhibition zone,≥ 55 mm
CO/N=c1\cc2n(-c3ccc(Cl)cc3)c3ccccc3nc-2cc1Nc1ccc(Cl)cc1,Mycobacterium avium,microbial growth,,clinical isolate,MIC,> 30 µM
O=C(c1ccc(Oc2ccc(-c3ccccc3)cc2)c([N+](=O)[O-])c1)C(Cl)Cl,NCI-H1975,"cell growth or viability, MTT",,2.5 µM,inhibition,85.2%
NCC[C@H](O)C(=O)N[C@@H]1C[C@H](N)[C@@H](O[C@H]2O[C@H](CN)[C@@H](O)[C@H](O)[C@H]2O)[C@H](O)[C@H]1O[C@H]1O[C@H](CO)[C@@H](O)[C@H](N)[C@H]1O,Mycobacterium avium,"microbial growth, resazurin",,,MIC,1.7 µg/mL
O/N=c1\cc2n(-c3ccc(Cl)cc3)c3ccccc3nc-2cc1Nc1ccc(Cl)cc1,Mycobacterium avium,microbial growth,ATCC700898,,MIC,1.88 µM
O=C(c1ccc(Oc2ccc3cc(Br)ccc3c2Cl)c([N+](=O)[O-])c1)C(Cl)Cl,NCI-H1975,"cell growth or viability, MTT",,2.5 µM,inhibition,85.4%
NCCCc1nc(N)nc(N)c1OCCCOc1ccccc1CCC(=O)O,Mycobacterium avium,"microbial growth, resazurin",,,MIC,12.9 µg/mL
CC(C)/N=c1\cc2n(-c3ccc(Cl)cc3)c3ccccc3nc-2cc1Nc1ccc(Cl)cc1,Mycobacterium avium,microbial growth,ATCC700898,,MIC,0.06 µM
O=C(c1ccc(Oc2cccc(-c3ccccc3)c2)c([N+](=O)[O-])c1)C(Cl)Cl,NCI-H1975,"cell growth or viability, MTT",,2.5 µM,inhibition,98.1%
Nc1nc(N)c(OCCCOc2ccccc2CCC(=O)O)c(-c2ccccc2C(F)(F)F)n1,Mycobacterium avium,"microbial growth, resazurin",,,MIC,3.6 µg/mL
C=CC(=O)NC1CCN(c2ncc3ncnc(Nc4ccc(Oc5ccc6c(c5)ncn6C)c(C)c4)c3n2)CC1,HCC1428,cell growth or viability,,,EC50,7.04 µM
COc1cccc2c1C(=O)c1c(O)c3c(c(O)c1C2=O)C[C@@](O)(C(=O)CO)C[C@@H]3O[C@H]1C[C@H](N)[C@H](O)[C@H](C)O1,NCI-H1975,"cell growth or viability, MTT",,72 h,IC50,0.34 µM
